HER2 expr 66K: inhibitors of human Her2 kinase expression. HER2 level % of control, % at 10 µM. SKBR-3 HER2 protein level, AlphaScreen, 18-24 h; active compounds read low. 65,000 compounds, 0.69% hits. P04626;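 active means HER2 level under 5% of the carrier-only control; inconclusive means no clear call, values can overlap the other calls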;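 further: lower value means stronger loss of Her2 protein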
JNK3 blocker: inhibitors of human JNK3 kinase; AID 746; inhibition, % at 8 µM; purified JNK3 kinase activity, HTS; P53779; 60,000 compounds, 0.61% hits; in the data active means inhibition above about 17%
BAP1 block: human BAP1 deubiquitinase inhibition. recombinant BAP1, Ub-AMC hydrolysis fluorescence kinetic; active compounds read low. calls only at 20 µM. AID 436. 72,000 compounds, 0.48% hits;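 active means activity remaining at or below 50% of control, provided the compound also passes the data quality filters; inactive means the rest, including low values that fail the filters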
M1 antagonist: antagonists of rat M1 muscarinic receptor. P08482. CHO-M1 cells, Fluo-4 calcium, ACh EC80 antagonist mode; active compounds read low. B-score at 10 µM. 64,000 compounds, 3.4% hits. AID 628;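 active means calcium fluorescence response, raw or row-and-column corrected B-score, differing from the plate sample mean either way at a set confidence level, mostly lower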
HEK293 NFkB inh: lowers PMA/ionomycin-induced NF-kB signal in HEK293 cells | HEK-293 NF-kB luciferase reporter, luminescence | inhibition, % at 3 µM | 62,000 compounds, 0.21% hits | AID 465;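 active means inhibition above the mean of all tested compounds plus 3 SD, cut at about 40% in these data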
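System – HEK-293 cells with stable firefly luciferase reporter driven by four HIV NF-kB elements · Doses – one dose, 3 µM · Schedule – 1 h compound pre-incubation, 16 h PMA/ionomycin at 37 °C · Technique – luminescence from luciferase substrate reagent · Measure – percent inhibition normalized per plate to DMSO and reference-inhibitor controls · Replicates – tested once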
M1 agonist: M1 muscarinic receptor agonism; CHO-M1 cells, Fluo-4 calcium fluorescence, agonist mode; active compounds read high; 64,000 compounds, 3% hits; B-score at 10 µM;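 active means fluorescence rise, raw or as B-score row- and column-corrected plate score, outside the 99.7% band of its plate's samples, either direction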
M1 ag confirm: confirmation of rat M1 muscarinic receptor agonists | shares compounds with M1 agonist | CHO-M1 cells, Fluo-4 calcium fluorescence, agonist mode; actives lie on both sides | fluorescence change (max-min) at 10 µM | 1,700 compounds, 19% hits | AID 1488;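 active means fluorescence change differs from the solvent-only DMSO control mean at a set confidence level in both duplicate runs; inconclusive means differs from solvent-only control mean in just one of two runs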;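 further: an EC20 dose of acetylcholine follows compound addition during the same imaging run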
M4 ag counter: counter-screen for M1 agonists: activity at rat M4 receptor | shares compounds with M1 agonist | CHO M4/Gqi5 cells, Fluo-4 calcium fluorescence, agonist mode; actives lie on both sides | fluorescence change (max-min) at 10 µM | 1,700 compounds, 9% hits | AID 1741;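 active means fluorescence change differing from the plate's solvent-only control wells at 99.7% confidence in both duplicates, whether higher or lower; inconclusive means differs from solvent controls in only one of two duplicates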
Hits are given with their value; . = inactive; ? = inconclusive; / = no result shown. Only some compounds are listed: those with a hit (about 6.6% of all), similar ones and a draw of the others.

SMILES	HER2 expr 66K	JNK3 blocker	BAP1 block	M1 antagonist	HEK293 NFkB inh	M1 agonist	M1 ag confirm	M4 ag counter
COC(=O)c1ccc(OC(=O)c2ccncc2)cc1OC(=O)c1ccncc1	/	/	.	/	/	/	/	/
O=C(Nc1cccnc1)c1ccc(Cl)c(S(=O)(=O)N2CCCCCC2)c1	.	.	.	.	.	2.44	?	.
CC(C)c1ccc(-c2csc(NC(=O)c3ccc(Br)cc3)n2)cc1	/	/	.	/	/	/	/	/
Cc1ccc(N2CC(C(=O)Nc3ccncc3)CC2=O)cc1 (configuration not stated)	.	.	.	.	.	.	/	/
Cc1cc(-n2c(C)cc(C(=O)CSc3nnc4sc5ccccc5n34)c2C)no1	.	.	.	.	.	.	/	/
CC(=O)c1sc(NC(=O)C=C(C)C)nc1C	.	.	.	.	.	-2.2	-25	.
Cc1sc2nc(CN3CCOCC3)nc(Oc3ccc(NC(=O)c4ccco4)cc3)c2c1C	.	.	.	.	.	.	/	/
Cc1cc(C(=O)CSc2nc3ccccc3c(=O)n2C)c(C)n1Cc1ccc2c(c1)OCO2	.	.	/	.	.	5.7	.	.
O=C(NC1CCCCCC1)C1CCN(S(=O)(=O)c2ccccc2)CC1	.	.	.	.	.	6.55	?	?
CC(Cl)=CCNCc1ccco1	/	/	.	/	/	/	/	/
COC(=O)c1ccccc1NC(=O)C1CCCN(S(=O)(=O)c2ccc(F)cc2)C1 (configuration not stated)	.	.	.	.	.	5.51	.	.
CCCC(=O)N1CCN(c2ccc(NC(=O)c3cc4ccccc4o3)cc2Cl)CC1	-9.9	.	/	.	.	6.9	.	.
COc1ccccc1N1CCN(C(=O)CSc2ncccc2-c2nc3ccccc3[nH]2)CC1	.	/	.	.	.	13	?	.
COc1ccc(OC)c(NC(=O)c2ccc(S(=O)(=O)N3CCN(C)CC3)cc2)c1	.	.	.	.	.	.	/	/
CCOC(=O)C1=C(N)OC2=C(C(=O)CC(C)(C)C2)C1c1ccc(O)cc1 (configuration not stated)	/	/	.	/	/	/	/	/
O=C1c2ccccc2C(=O)N1CCc1nc2ccccc2c(=O)n1Cc1ccco1	.	.	.	.	.	9.4	.	.
CC(C)(C)C1CCc2oc3ccc(NS(=O)(=O)c4cccc([N+](=O)[O-])c4)cc3c2C1 (configuration not stated)	/	/	.	/	/	/	/	/
CCc1cc(-c2n[nH]c(C)c2Oc2ccccc2)c(O)cc1OC(C)C	/	/	.	/	/	/	/	/
COc1cccc(C(=O)Nc2ccc(-c3nnc(-c4ccco4)o3)cc2)c1	.	.	.	.	/	5.6	.	?
CCN1CCN(c2nc3ccccc3nc2C(C#N)C(=O)OCc2ccccc2)CC1 (configuration not stated)	.	.	.	.	.	.	/	/
O=C(Nc1ccc2c(c1)OCCO2)c1ccc(Br)c(S(=O)(=O)N2CCOCC2)c1	.	.	.	.	.	11	?	.
O=C1CCC(=O)N1CNc1ccc(Oc2ccccc2)cc1	.	.	.	.	.	-3.2	?	.
COc1ccc(C2C(C(=O)N3CCN(C)CC3)c3ccccc3C(=O)N2C2CCCCC2)cc1 (configuration not stated)	.	.	.	.	.	.	/	/
O=C(c1ccco1)N1CCN(C(=O)C(Sc2ccccc2)c2ccccc2)CC1 (configuration not stated)	.	.	.	.	.	3.8	?	.
Brc1cnc(N2CCCC2)nc1N1CCOCC1	.	.	.	.	.	.	/	/
SMILES	HER2 expr 66K	JNK3 blocker	BAP1 block	M1 antagonist	HEK293 NFkB inh	M1 agonist	M1 ag confirm	M4 ag counter
O=C(Nc1nc(-c2cc3ccccc3oc2=O)cs1)c1ccco1	.	.	.	.	.	1.6	.	.
CCOc1cc(C(=O)Nc2ccccc2N2CCN(S(C)(=O)=O)CC2)cc(OCC)c1OCC	.	.	.	.	.	1.8	.	.
CCOC(=O)CSC1=C(C#N)C(c2ccc(Cl)cc2)CC(=O)N1 (configuration not stated)	.	.	.	.	.	3	.	?
Cc1cccc(NC(=O)c2ccccc2NC(=O)c2ccc([N+](=O)[O-])cc2)c1	/	/	.	/	/	/	/	/
CN=C(C)c1c(O)c2ccccc2oc1=O	/	/	.	/	/	/	/	/
Cc1cnc(-c2nnc(N(C)C(=O)C3CCCO3)s2)cn1 (configuration not stated)	.	.	.	.	.	-1.7	.	.
Clc1ccc2[nH]c3c(NCC4CCCO4)ncnc3c2c1 (configuration not stated)	.	.	/	.	.	7.74	.	.
